Assay outcomes from PubChem BioAssay.
A selection: hits, their analogues and other compounds. The true share with any hit is near 2%.
XiGFP reactiv: activators of X-chromosome reactivation in mouse fibroblasts; XiGFP mouse fibroblasts, % GFP-positive cells imaging, 3 d; cells co-treated with 5-aza-dC sensitizer; scaled so ellipticine positive control = 100%; activation, % at 7.58 µM; 360,000 compounds, 0.055% hits;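 active = mean normalized replicate activation at least 10% and every replicate at or above 10%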;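 also: 0% = median of on-plate neutral control wells and 100% = ellipticine 6 µM median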
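System: SV40-immortalized XiGFP fibroblast cells, line 68-5-11 / Incubation: 3-day compound exposure, then 15 min fixation at room temperature / Compound: single concentration per compound, delivered by pin transfer / Buffer or medium: DMEM plus 5-aza-dC sensitizer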
SR-BI uptake up: SR-BI HDL lipid transfer activation; 320,000 compounds, 0.096% hits; CHO ldlA[mSR-BI] cells, DiI-HDL uptake fluorescence, 3 h; 100 = double the neutral-control signal; activation, % at 12.5 µM; AID 504775;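 active = mean replicate activation of at least 60% and every replicate at or above 60%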;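 also: 0% = median plate neutral-control signal and 100% = twice that signal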
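System: LDL receptor-deficient CHO ldlA cells overexpressing murine SR-BI | Timing: 3 h uptake period with compound, 37 °C | Medium: HEPES-buffered (25 mM, pH 7.4) F12 plus 0.5% BSA | Dosing: Single-point compound dose | Signal: Bottom-read fluorescence, 550/595 nm | Read-out: Retained DiI signal reflecting DiI-HDL uptake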
sPLA2-III inh: Inhibits HGIII-sPLA2 liposome hydrolysis, primary screen | Q9NZ20 | QFRET BODIPY PC-A2 liposome hydrolysis, fluorescence | inhibition, % at 12.2 µM | 370,000 compounds, 0.56% hits | AID 743126;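 active = inhibition above mean plus 3 SD of compounds lying within the high and low control bounds, cut at about 19% in these data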;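 also: 0% = median of test compound wells and 100% = no enzyme DMSO wells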
NSD2 inh: inhibitors of human histone methyltransferase NSD2; O96028; 310,000 compounds, 0.54% hits; inhibition, % at 12.5 µM; NSD2 peptide methylation, AlphaScreen, 120 min; in the data active = inhibition above about 50%
ARNT-TACC3 inh: ARNT/TACC3 interaction disruption | AID 623870 | AlphaScreen His-ARNT PAS-B/GST-TACC3 binding, luminescence; TACC3 fragment carries E629A point mutation | 390,000 compounds, 0.66% hits | Q9Y6A5 | inhibition, % at 9.99 µM;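 active = mean inhibition of replicates at least 50% and at least half of replicates each reaching 50%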;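 also: 0% = complete ARNT plus TACC3 wells and 100% = ARNT alone without TACC3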
SR-BI HDL uptake: mouse SR-BI HDL lipid transfer inhibition. inhibition, % at 12.5 µM. 320,000 compounds, 0.96% hits. Q61009. ldlA[mSR-BI] CHO cells, DiI-HDL uptake fluorescence, 3 h. AID 488896;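 active = mean replicate inhibition of at least 70% and a set share of replicates each scoring 70 or more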;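 also: 0% = median of neutral control wells and 100% = median of positive control wells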
Target sequence (Q61009 whole entry, looked up): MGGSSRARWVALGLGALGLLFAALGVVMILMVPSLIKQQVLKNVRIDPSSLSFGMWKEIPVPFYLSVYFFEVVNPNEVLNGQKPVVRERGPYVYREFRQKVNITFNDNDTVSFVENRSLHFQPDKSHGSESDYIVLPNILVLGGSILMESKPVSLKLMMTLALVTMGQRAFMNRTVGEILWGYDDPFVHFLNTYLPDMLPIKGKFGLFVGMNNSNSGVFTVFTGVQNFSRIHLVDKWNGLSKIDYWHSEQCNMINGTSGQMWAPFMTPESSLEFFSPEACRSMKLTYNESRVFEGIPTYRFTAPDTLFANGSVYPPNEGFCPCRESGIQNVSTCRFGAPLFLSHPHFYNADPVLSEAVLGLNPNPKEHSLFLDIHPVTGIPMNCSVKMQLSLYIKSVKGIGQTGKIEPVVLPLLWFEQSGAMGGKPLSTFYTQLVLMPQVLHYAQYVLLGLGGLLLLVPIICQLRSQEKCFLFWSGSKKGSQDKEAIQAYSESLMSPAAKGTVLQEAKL
Active calls of the source: *; ? = inconclusive; · = no result shown.

SMILES | XiGFP reactiv | SR-BI uptake up | sPLA2-III inh | NSD2 inh | ARNT-TACC3 inh | SR-BI HDL uptake
Cc1ccc(N2C(=O)[C@@H]3[C@H](C2=O)C2c4ccccc4C=CN2[C@@H]3C(=O)c2ccco2)c(C)c1 (some centres undefined) | · | -7 | -9 | · | 45* | 7
O=C(O)COc1ccccc1/C=N/NC(=O)c1cc(-c2ccc(F)cc2)nc2ccccc12 | 0 | -22 | -29 | · | 47* | 22
COc1cccc(-c2cccc(-c3nc(C(=O)N4CCN(C)CC4)cc4c3[C@@H](CCO)N(S(=O)C(C)(C)C)C4)c2)c1 (some centres undefined) | 0 | · | · | · | -3 | ·
Cc1ncc(CO)c2c1Oc1nc(-c3ccccc3)nc(SCC(=O)N3CCCCC3)c1C2 | 0 | 24 | 5 | 11 | -13 | -24
O=C(NNC1=C(C(=O)C(F)(F)F)CCC1)c1cccc(Cl)c1 | · | -80 | 7 | 10 | · | 80*
CCOc1ccc(CCNC(=O)c2[nH]c(C)c(C(C)=O)c2CC)cc1OCC | 0 | -10 | -3 | 0 | · | 10
C[C@H]1CN([C@@H](C)CO)S(=O)(=O)c2ccc(C#CCN(C)C)cc2O[C@@H]1CN(C)C(=O)C1CCCCC1 | 0 | · | · | · | 1 | ·
CC(=O)O[C@@H]1CCC[C@@]2(C(=O)N(Cc3ccccc3)c3ccc(-c4c(C)noc4C)cc32)[C@H]1NC(=O)CCc1ccccc1 | · | · | -21 | · | · | ·
CCN(CC(=O)NCc1ccccn1)S(=O)(=O)c1cc(Cl)ccc1Cl | 0 | 21 | 1 | 4 | 3 | -21
CCC(=O)NC(=S)NNC(=O)c1ccc(OC)cc1 | · | 21 | 7 | 1 | 68* | -21
Cc1ccc2[nH]c3nc(SCCN4CCOCC4)nnc3c2c1 | · | 29 | 7 | · | 3 | -29
Cc1cccc(NC(=O)CSc2cccc3cccnc23)c1 | 0 | 2 | -9 | -1 | 57* | -2
COc1ccccc1NC(=O)/C=C/c1cc([N+](=O)[O-])ccc1OC(F)F | 0 | · | -4 | -7 | -3 | ·
CC(C)Cn1c(-c2csc(C(C)C)c2)n[nH]c1=S | 0 | 20 | 14 | 0 | · | -20
CC(=O)c1c(C)[nH]c(C(=O)Nc2ccc(Cl)c(S(=O)(=O)N(C)C)c2)c1C | 0 | -82 | -4 | 27 | 6 | 82*
COCCn1nnnc1C(c1ccccc1)N1CCN(c2ccccc2)CC1 (centres undefined) | · | 0 | -1 | -3 | -4 | 0
O=C(Nc1nc(-c2ccccc2)c(-c2ccccc2)o1)c1ccc(F)cc1 | · | -24 | 3 | 0 | 46* | 24
COc1ccc(-c2cc3c(=O)n(CC(=O)NCc4ccc(F)cc4)ncn3n2)cc1 | 0 | -8 | -1 | · | -4 | 8
COc1cc(NC(=O)c2ccc(Br)o2)ccc1NC(=O)c1ccccc1Cl | · | -83 | 1 | 1 | 25 | 83*
COc1cccc(NC(=O)NCC2CCN(Cc3ccc(F)cc3)CC2)c1 | 0 | 4 | -12 | -1 | -5 | -4
O=C(Nc1nc2ccc(Br)cc2s1)c1ccco1 | 0 | -93 | -20 | -5 | -3 | 93*
O=C(CCCC(=O)Nc1cccc(Br)c1)N/N=C/c1cc([N+](=O)[O-])ccc1O | 0 | 7 | -17 | 3 | 10 | -7
COc1cc(NC(=O)c2cc([N+](=O)[O-])ccc2NC(=O)CNCc2ccccn2)cc(OC)c1 | 0 | · | 1 | 0 | 38* | ·
O=C(NCCCN1CCCC1=O)Nc1cc(Cl)ccc1Cl | 0 | 19 | 1 | 14 | -6 | -19
N#C/C(=C/c1ccc(-c2ccccc2)o1)c1nc(-c2cccs2)cs1 | 77* | -47 | 1 | -1 | -5 | 47
SMILES | XiGFP reactiv | SR-BI uptake up | sPLA2-III inh | NSD2 inh | ARNT-TACC3 inh | SR-BI HDL uptake
COc1ccccc1/C=N/NC(=O)c1cccc(NC(=O)c2ccccc2C)c1 | 0 | -75 | 3 | -2 | · | 75*
CC(C)(C)C(=O)NC(=S)NNC(=O)c1ccc(Cl)cc1Cl | 0 | · | 42* | · | 10 | ·
O=C(c1ccccc1)N1N=C(c2ccccc2)CC1c1ccccc1O (centres undefined) | 0 | 16 | -37 | 1 | 33 | -16
Cc1ccccc1C(=O)NNC(=O)C12CC3CC(CC(C3)C1)C2 | 0 | -8 | 5 | -4 | 13 | 8
Cc1cccc(-n2c(N)c(-c3nc4ccccc4n3C)c3nc4ccccc4nc32)c1 | 0 | -73 | -2 | -6 | -7 | 73*
CCCNC(=O)N1CC2(CN(Cc3cccc(OC)c3)C2)c2c(n(C)c3cc(OC)ccc23)[C@@H]1CO | 0 | · | · | · | · | ·
O=C(Nc1ccccc1)c1cccc(C(=O)Nc2ccccc2)n1 | 0 | -46 | 6 | 27 | -4 | 46
Cc1noc(C)c1NC(=O)N(C)C[C@H]1OCCCC[C@@H](C)Oc2ccc(NC(=O)Nc3ccc(F)cc3)cc2C(=O)N([C@H](C)CO)C[C@@H]1C | 0 | · | · | · | -6 | ·
COc1cc(CNCc2ccccn2)ccc1OCC(N)=O | · | 2 | -3 | -5 | 49* | -2
CC(C)CN(C(=O)COC(=O)c1c2c(nc3ccccc13)CCC2)c1c(N)n(Cc2ccccc2)c(=O)[nH]c1=O | 0 | -72 | 1 | -3 | 0 | 72*
CN(C)S(=O)(=O)c1ccc(Cl)c(C(=O)OCC(=O)NC(=O)c2cccn2C)c1 | 1 | -72 | -6 | 0 | -4 | 72*
CC(C)NC(=O)Nc1ccc2c(c1)CC(=O)N([C@H](C)CO)C[C@@H](C)[C@@H](CN(C)Cc1ccncc1)O2 | -1 | · | · | · | · | ·
COc1cc2ccccc2cc1C(=O)Nc1ccccc1N1CCN(S(C)(=O)=O)CC1 | · | -89 | -24 | 0 | 11 | 89*
COc1ccc(C(=O)CSC2=C(C#N)C3(CCCCC3)C(C#N)=C(N)N2)cc1 | · | -72 | -18 | 1 | 6 | 72*
O=C(CCSCCC(=O)NN=Cc1ccccc1O)NN=Cc1ccccc1O | 0 | 12 | -18 | 0 | · | -12
Cc1c(-c2ccccc2)nc(N)c(C#N)c1-c1cccnc1 | 0 | -4 | 6 | -2 | -10 | 4
COc1cc(Br)cc(/C=N/N(CCO)C2=NS(=O)(=O)c3ccccc32)c1OC | 0 | -16 | -12 | -2 | 2 | 16
Oc1cccc(/C=N/NC(=S)NCCN2CCOCC2)c1O | ? | · | -13 | 3 | 69* | ·
C/C(=N\Nc1cc(C)nc(NCc2ccccc2)n1)c1ccc([N+](=O)[O-])cc1 | 0 | -86 | -3 | 0 | 4 | 86*
[O-][n+]1onc2c1CCc1c-2nc(-c2ccccc2)n1OCc1ccccc1 | · | -80 | 2 | -5 | -8 | 80*
